Columns and labels:
[1] = Nitrite production was measured with Sievers 280 nitric oxide analyzer chemiluminescence; assay type: ADME
How it was run: (§1)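 Oxyhemoglobin reacted with hydroxyurea derivatives at 50 mM in 0.1 M sodium phosphate, pH 7.3; nitrite and nitrate products quantified by nitric oxide analyzer chemiluminescence; n = 3.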

[2] = Nitrate production was measured with Sievers 280 nitric oxide analyzer chemiluminescence; assay type: ADME; how it was run: as §1
[3] = Apparent rate constant was determined; assay type: ADME
How it was run: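 Adult human oxyhemoglobin (70 μM in heme; also HbS) in 0.1 M sodium phosphate, pH 7.3, mixed with hydroxyurea derivative at 50 mM (5 mM for one poorly soluble analogue), 25 °C under air. UV-visible absorption recorded every 5 min for up to 12 h. Apparent first-order rate constant in min^-1 derived from the spectral kinetics; mean ± SD, n = 3.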

[4] = Dissociation constant (PKa) was determined; assay type: physicochemical
[5] = Half peak chemical potential versus Ag/Agcl was determined; assay type: ADME

| Structure (SMILES) | Nitrite [1] [µM] | Nitrate [2] [µM] | rate constant app [3] [min⁻¹] | pKa [4] | Ep2/2 [5] [mV] |
| --- | --- | --- | --- | --- | --- |
| CONC(N)=O | 0 | 0 |  |  |  |
| CCCCNC(=O)NO | 2.4 | 3.5 | 0.00856 | 11 | 693 |
| NC(=O)NO [HYDROXYUREA] | 9.4 | 25.1 | 0.000754 | 10.7 | 948 |
| CN(O)C(N)=O | 6.3 | 7.5 | 0.0393 | 9.95 | 588 |
| O=C(NO)Nc1ccccc1 | 7.3 | 26.1 | 0.0624 | 10.3 | 433 |
| CCN(CC)C(=O)NO | 6.1 | 18.5 | 0.00226 | 10.8 | 705 |
| COc1ccc(NC(=O)NO)cc1 |  |  | 0.00194 | 10.2 | 560 |

Source: ChEMBL document CHEMBL1145058, “Hydroxyurea analogues as kinetic and mechanistic probes of the nitric oxide producing reactions of hydroxyurea and oxyhemoglobin” (J Med Chem, 2003)
